Test results published in ChEMBL document CHEMBL4422626, “Optimization of novel benzofuro[3,2-b]pyridin-2(1H)-one derivatives as dual inhibitors of BTK and PI3Kδ” (Eur J Med Chem, 2019).
Activity calls are given as the source filed them. No cut-off for these calls is given here.

How the values were obtained:
[1] = target: T1, Phosphatidylinositol 4,5-bisphosphate 3-kinase catalytic subunit delta isoform (Homo sapiens) (UniProt O00329); assay: Inhibition of PI3Kdelta (unknown origin) at 200 nM by ADP-gloassay relative to control
T1 sequence (whole entry): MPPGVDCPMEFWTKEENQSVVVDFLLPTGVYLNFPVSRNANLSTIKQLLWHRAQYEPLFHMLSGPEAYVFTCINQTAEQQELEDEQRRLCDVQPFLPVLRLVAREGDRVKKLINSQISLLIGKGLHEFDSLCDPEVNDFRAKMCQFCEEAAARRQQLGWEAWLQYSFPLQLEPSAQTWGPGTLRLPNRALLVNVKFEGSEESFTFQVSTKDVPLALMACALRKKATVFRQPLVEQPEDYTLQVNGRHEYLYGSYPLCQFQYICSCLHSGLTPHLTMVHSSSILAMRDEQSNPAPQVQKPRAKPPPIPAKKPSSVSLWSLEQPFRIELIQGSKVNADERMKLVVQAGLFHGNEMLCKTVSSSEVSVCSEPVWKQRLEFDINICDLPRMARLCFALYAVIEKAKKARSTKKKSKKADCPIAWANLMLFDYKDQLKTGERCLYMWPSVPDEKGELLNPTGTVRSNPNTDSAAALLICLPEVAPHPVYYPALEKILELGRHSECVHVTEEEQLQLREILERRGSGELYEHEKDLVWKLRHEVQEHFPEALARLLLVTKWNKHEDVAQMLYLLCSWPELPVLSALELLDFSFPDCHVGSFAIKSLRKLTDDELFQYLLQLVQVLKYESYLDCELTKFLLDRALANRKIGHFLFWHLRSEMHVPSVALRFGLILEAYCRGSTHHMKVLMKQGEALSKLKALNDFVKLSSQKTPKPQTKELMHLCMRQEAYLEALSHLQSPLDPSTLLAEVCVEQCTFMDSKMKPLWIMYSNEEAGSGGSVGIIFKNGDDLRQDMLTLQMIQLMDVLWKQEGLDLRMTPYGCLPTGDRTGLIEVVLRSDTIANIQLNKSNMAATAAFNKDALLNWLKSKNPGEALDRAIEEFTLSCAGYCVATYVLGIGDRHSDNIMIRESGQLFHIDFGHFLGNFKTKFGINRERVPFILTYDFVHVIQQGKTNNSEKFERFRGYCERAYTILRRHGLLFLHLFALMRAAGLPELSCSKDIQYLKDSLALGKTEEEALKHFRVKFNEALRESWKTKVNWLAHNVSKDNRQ
Procedure, shortened: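 PI3Kδ was tested with the PI3K-Glo Class I Profiling Kit and a luminescence read-out, following the manufacturer's protocol. Each compound was tested at a single concentration of 200 nM and expressed as percent inhibition versus control.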

Raji [2] = assay: Antiproliferative activity against human Raji cells after 48 hrs by CCK8 assay; assay type: functional, cell-based
Procedure, shortened: (§1)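 Raji and Ramos cells grown in RPMI1640 or IMDM with 10% FBS, 37 °C, 5% CO2. Seeded at 3000-5000 cells/well and left 12-24 h before dosing. Several compound concentrations given for 48 h. CCK-8 then added for 4 h and OD read at 450 nm. IC50 is the concentration giving 50% cell death versus control, calculated from inhibition ratios.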

[3] = target: T2, Tyrosine-protein kinase BTK (Homo sapiens, UniProt Q06187); conditions: at 200 nM
T2 sequence (Q06187 whole entry): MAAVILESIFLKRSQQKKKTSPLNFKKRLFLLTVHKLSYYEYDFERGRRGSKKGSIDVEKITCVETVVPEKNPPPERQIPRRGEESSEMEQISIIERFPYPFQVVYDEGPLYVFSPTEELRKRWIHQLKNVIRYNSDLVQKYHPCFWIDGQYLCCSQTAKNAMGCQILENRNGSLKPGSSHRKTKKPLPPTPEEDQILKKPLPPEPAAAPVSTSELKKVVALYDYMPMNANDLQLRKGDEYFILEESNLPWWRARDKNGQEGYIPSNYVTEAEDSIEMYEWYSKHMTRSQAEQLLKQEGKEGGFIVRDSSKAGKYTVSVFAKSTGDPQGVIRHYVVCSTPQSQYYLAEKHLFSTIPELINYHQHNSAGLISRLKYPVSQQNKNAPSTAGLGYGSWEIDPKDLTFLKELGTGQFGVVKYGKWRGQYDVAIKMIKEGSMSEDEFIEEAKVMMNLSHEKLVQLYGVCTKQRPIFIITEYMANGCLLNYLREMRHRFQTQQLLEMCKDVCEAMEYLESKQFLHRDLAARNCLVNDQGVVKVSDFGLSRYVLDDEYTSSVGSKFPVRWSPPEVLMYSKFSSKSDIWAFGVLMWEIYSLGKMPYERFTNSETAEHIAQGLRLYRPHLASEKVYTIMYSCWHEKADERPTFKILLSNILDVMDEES

[4] = target: T2, Tyrosine-protein kinase BTK; assay: Inhibition of BTK (unknown origin) by ADP-gloassay
Ramos [5] = assay: Antiproliferative activity against human Ramos cells after 48 hrs by CCK8 assay; assay type: functional, cell-based; procedure, shortened: as §1
Raji [6] = assay: Antiproliferative activity against human Raji cells at 5 uM up to 24 hrs by CCK8 assay; assay type: functional, cell-based
Procedure, shortened: (§2)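 Raji (Burkitt lymphoma) cells in RPMI1640 or IMDM with 10% FBS, 37 °C, 5% CO2; seeded 3000-5000 cells/well, preincubated 12-24 h, then exposed to compound. Cells collected at different times and viability read by CCK-8 (4 h incubation, OD 450 nm).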

Raji [7] = assay: Antiproliferative activity against human Raji cells at 5 uM after 24 hrs by CCK8 assay; assay type: functional, cell-based; procedure, shortened: as §2
Ramos [8] = assay: Induction of apoptosis in human Ramos cells assessed as early apoptotic cells at 5 uM after 48 hrs by Annexin-V-FITC/propidium iodide staining based flow cytometric analysis (reference value: 1.08%); assay type: functional
Ramos [9] = assay: Induction of apoptosis in human Ramos cells assessed as late apoptotic cells at 5 uM after 48 hrs by Annexin-V-FITC/propidium iodide staining based flow cytometric analysis (reference value: 0.98%); assay type: functional
Ramos [10] = assay: Induction of apoptosis in human Ramos cells assessed as necrotic cells at 5 uM after 48 hrs by Annexin-V-FITC/propidium iodide staining based flow cytometric analysis (reference value: 1.11%); assay type: functional
Ramos [11] = assay: Induction of apoptosis in human Ramos cells assessed as viable cells at 5 uM after 48 hrs by Annexin-V-FITC/propidium iodide staining based flow cytometric analysis (reference value: 96.83%); assay type: functional; conditions: read-out: Activity
Ramos [12] = assay: Cell cycle arrest in human Ramos cells assessed as accumulation at G0/G1 phase at 5 uM after 48 hrs by propidium iodide staining based flow cytometric analysis (reference value: 24.65%); assay type: functional
Ramos [13] = assay: Cell cycle arrest in human Ramos cells assessed as accumulation at S phase at 5 uM after 48 hrs by propidium iodide staining based flow cytometric analysis (reference value: 71.08%); assay type: functional
Ramos [14] = assay: Cell cycle arrest in human Ramos cells assessed as accumulation at G2/M phase at 5 uM after 48 hrs by propidium iodide staining based flow cytometric analysis (reference value: 4.26%); assay type: functional
Ramos [15] = assay: Cell cycle arrest in human Ramos cells assessed as accumulation at apoptotic phase at 5 uM after 48 hrs by propidium iodide staining based flow cytometric analysis (reference value: 5.03%); assay type: functional
[16] = target: T3, Phosphatidylinositol 4,5-bisphosphate 3-kinase catalytic subunit delta isoform (Homo sapiens, UniProt O00329); assay: Inhibition of PI3Kdelta (unknown origin) by ADP-gloassay
T3 sequence (O00329 whole entry): T1 sequence (whole entry)
Procedure, shortened: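 PI3K isoform activity was measured with the PI3K-Glo Class I Profiling Kit, a luminescent ADP-Glo-type read-out, following the manufacturer's protocol.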

[17] = target: Phosphatidylinositol 4,5-bisphosphate 3-kinase catalytic subunit alpha isoform (Homo sapiens, UniProt P42336); assay: Inhibition of PI3Kalpha (unknown origin) by ADP-gloassay
Phosphatidylinositol 4,5-bisphosphate 3-kinase catalytic subunit alpha isoform, sequence (P42336 whole entry, canonical isoform): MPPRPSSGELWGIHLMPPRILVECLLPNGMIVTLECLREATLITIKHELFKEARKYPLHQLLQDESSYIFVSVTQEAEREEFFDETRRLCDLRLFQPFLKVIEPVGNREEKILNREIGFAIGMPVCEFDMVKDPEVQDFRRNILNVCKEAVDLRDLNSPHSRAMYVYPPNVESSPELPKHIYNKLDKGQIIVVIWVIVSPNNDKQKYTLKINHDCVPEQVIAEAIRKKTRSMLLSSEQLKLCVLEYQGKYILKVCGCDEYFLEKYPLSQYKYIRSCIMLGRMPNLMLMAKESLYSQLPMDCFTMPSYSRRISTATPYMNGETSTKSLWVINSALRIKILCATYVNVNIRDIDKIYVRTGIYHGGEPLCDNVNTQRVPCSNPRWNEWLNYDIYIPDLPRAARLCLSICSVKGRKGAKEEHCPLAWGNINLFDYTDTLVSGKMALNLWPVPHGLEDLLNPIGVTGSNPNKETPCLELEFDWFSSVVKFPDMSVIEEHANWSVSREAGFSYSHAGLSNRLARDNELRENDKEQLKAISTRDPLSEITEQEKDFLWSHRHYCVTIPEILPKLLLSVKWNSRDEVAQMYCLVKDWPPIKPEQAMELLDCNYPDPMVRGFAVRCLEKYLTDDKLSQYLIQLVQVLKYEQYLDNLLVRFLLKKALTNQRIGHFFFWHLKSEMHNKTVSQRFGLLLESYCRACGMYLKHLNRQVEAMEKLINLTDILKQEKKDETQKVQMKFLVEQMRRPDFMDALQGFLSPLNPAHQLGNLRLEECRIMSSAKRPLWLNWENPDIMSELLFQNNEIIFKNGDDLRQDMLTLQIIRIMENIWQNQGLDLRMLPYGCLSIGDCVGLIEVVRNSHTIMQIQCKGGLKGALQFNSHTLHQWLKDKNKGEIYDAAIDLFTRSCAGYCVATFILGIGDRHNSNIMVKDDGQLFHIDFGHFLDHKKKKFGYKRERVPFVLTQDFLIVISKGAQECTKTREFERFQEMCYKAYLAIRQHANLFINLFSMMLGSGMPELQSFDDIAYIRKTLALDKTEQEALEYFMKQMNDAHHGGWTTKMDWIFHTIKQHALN
Procedure, shortened: (§3)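 PI3K isoform activity was measured with the PI3K-Glo Class I Profiling Kit, a luminescent ADP-Glo-type read-out, following the manufacturer's protocol. Compounds were tested over 1 nM–5 μM to give IC50 values.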

[18] = target: Phosphatidylinositol 4,5-bisphosphate 3-kinase catalytic subunit beta isoform (Homo sapiens, UniProt P42338); assay: Inhibition of PI3Kbeta (unknown origin) by ADP-gloassay; procedure, shortened: as §3
Phosphatidylinositol 4,5-bisphosphate 3-kinase catalytic subunit beta isoform, sequence (P42338 whole entry, canonical isoform): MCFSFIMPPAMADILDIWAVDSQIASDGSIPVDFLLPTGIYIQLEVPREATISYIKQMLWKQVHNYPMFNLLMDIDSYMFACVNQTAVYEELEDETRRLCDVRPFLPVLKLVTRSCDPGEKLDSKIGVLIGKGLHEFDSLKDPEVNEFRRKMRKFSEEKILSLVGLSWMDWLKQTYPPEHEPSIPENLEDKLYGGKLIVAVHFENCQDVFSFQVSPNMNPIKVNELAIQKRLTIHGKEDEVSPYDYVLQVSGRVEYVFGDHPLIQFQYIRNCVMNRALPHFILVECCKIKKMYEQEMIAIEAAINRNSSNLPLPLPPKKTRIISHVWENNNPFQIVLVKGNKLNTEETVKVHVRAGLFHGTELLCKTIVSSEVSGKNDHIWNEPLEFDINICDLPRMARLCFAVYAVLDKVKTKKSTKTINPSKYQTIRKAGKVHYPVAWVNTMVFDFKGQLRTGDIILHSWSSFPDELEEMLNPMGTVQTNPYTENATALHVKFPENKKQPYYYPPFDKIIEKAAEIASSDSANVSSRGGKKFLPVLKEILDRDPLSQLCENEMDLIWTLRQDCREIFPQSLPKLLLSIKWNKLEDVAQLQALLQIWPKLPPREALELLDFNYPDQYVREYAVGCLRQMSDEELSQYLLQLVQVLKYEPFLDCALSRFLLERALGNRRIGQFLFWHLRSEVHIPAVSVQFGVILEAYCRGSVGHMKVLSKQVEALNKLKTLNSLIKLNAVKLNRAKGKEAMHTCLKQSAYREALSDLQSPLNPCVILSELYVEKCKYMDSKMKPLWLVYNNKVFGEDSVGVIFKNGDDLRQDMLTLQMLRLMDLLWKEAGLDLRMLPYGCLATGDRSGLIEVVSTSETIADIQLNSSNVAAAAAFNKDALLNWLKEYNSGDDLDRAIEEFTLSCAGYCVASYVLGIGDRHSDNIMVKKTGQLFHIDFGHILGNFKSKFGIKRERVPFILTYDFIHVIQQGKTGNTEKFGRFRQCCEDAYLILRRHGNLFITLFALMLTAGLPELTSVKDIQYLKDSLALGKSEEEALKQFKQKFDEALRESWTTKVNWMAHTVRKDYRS

[19] = target: Phosphatidylinositol 4,5-bisphosphate 3-kinase catalytic subunit gamma isoform (Homo sapiens, UniProt P48736); assay: Inhibition of PI3Kgamma (unknown origin) by ADP-gloassay; procedure, shortened: as §3
Phosphatidylinositol 4,5-bisphosphate 3-kinase catalytic subunit gamma isoform, sequence (P48736 whole entry, canonical isoform): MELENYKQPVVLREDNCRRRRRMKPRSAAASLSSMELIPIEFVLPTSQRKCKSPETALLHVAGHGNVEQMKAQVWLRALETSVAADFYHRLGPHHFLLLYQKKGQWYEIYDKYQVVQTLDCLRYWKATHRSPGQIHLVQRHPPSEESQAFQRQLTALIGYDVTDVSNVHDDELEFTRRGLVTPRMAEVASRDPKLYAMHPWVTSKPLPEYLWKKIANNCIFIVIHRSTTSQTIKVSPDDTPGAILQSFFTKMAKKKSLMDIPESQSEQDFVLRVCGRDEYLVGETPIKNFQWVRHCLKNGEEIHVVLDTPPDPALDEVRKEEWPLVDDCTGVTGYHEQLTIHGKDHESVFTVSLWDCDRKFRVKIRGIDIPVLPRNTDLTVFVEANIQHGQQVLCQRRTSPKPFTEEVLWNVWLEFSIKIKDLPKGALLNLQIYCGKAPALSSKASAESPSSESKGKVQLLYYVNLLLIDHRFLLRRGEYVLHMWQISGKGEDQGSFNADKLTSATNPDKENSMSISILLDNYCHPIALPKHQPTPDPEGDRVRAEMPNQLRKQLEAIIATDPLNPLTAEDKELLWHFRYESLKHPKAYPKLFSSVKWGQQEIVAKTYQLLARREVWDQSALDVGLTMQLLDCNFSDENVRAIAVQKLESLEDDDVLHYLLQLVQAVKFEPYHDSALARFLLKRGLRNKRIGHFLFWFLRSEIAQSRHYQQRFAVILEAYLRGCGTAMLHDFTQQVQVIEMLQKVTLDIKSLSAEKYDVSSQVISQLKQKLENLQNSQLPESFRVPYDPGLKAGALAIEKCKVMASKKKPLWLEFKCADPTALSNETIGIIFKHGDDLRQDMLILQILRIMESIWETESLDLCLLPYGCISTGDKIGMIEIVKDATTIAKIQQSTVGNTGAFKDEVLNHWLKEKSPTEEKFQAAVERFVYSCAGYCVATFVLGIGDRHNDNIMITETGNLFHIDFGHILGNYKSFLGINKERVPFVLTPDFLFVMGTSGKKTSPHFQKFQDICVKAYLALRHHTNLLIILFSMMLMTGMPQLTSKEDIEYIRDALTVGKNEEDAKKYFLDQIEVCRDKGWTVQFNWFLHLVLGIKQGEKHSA

[20] = target: Serine/threonine-protein kinase mTOR (Homo sapiens, UniProt P42345); assay: Inhibition of mTOR (unknown origin) by ADP-gloassay
[21] = target: T1, Phosphatidylinositol 4,5-bisphosphate 3-kinase catalytic subunit delta isoform (Homo sapiens); assay: Inhibition of PI3Kdelta in human Ramos cells assessed as reduction in Akt phosphorylation at Ser473 residues at 0.25 to 4 uM after 4 hrs by Western blot analysis; assay type: cell-based
Procedure, shortened: (§4)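 Cells were treated with compound for 4 h, then stimulated or not with anti-human IgM F(ab')2. They were lysed in Tris-Cl pH 6.8/4% SDS/glycerol/β-mercaptoethanol buffer on ice and protein was quantified by BCA. Equal protein was run on 12% SDS-PAGE and transferred to PVDF. Blots were probed with specific primary antibodies overnight at 4 °C and HRP secondaries 1 h at 37 °C, with ECL detection.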

[22] = target: T1, Phosphatidylinositol 4,5-bisphosphate 3-kinase catalytic subunit delta isoform (Homo sapiens); assay: Inhibition of PI3Kdelta in human Ramos cells assessed as reduction in mTOR phosphorylation at Ser2481 residues at 0.25 to 4 uM after 4 hrs by Western blot analysis; assay type: cell-based; procedure, shortened: as §4
[23] = target: T1, Phosphatidylinositol 4,5-bisphosphate 3-kinase catalytic subunit delta isoform (Homo sapiens); assay: Inhibition of PI3Kdelta in human Ramos cells assessed as reduction in Akt phosphorylation at Ser473 residues at 0.25 to 1 uM after 4 hrs by Western blot analysis; assay type: cell-based
Procedure, shortened: (§5)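 Ramos cells pretreated with compound for 4 h, then stimulated or not with anti-human IgM F(ab')2. Cells were washed in PBS and lysed on ice for 0.5 h in Tris-Cl pH 6.8/SDS/glycerol/β-mercaptoethanol/PMSF/NaF/DTT buffer, then heated. Protein was quantified by BCA, with equal amounts run on 12% SDS-PAGE and semi-dry blotted to PVDF. Primary antibodies overnight at 4 °C, HRP secondary 1 h at 37 °C, ECL detection on film.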

[24] = target: T1, Phosphatidylinositol 4,5-bisphosphate 3-kinase catalytic subunit delta isoform (Homo sapiens); assay: Inhibition of PI3Kdelta in human Ramos cells assessed as reduction in mTOR phosphorylation at Ser2481 residues at 0.25 to 1 uM after 4 hrs by Western blot analysis; assay type: cell-based; procedure, shortened: as §5

| SMILES | inhibition [1] | IC50 (Raji [2]) | inhibition [3] | IC50 [4] | IC50 (Ramos [5]) | further results |
| --- | --- | --- | --- | --- | --- | --- |
| CN(C)CC(=O)Nc1ccc(-n2c(=O)ccc3oc4ccc(C5CCNCC5)cc4c32)cc1 | inactive | 2400 nM | 33.1% | – | – | – |
| COc1ccc(-c2cnc3oc4ccc(=O)n(-c5ccc(NC(=O)CN6CCNCC6)cc5)c4c3c2)cn1 | inactive | 33700 nM | 32% | – | – | – |
| CN(C)CC(=O)Nc1ccc(-n2c(=O)ccc3oc4ccc(-c5ccc(O)cc5)cc4c32)cc1 | inactive | 1800 nM | 51.7% | 150 nM | – | – |
| COc1ccc(-c2cnc3oc4ccc(=O)n(-c5ccc(NC(=O)CN(C)C)cc5)c4c3c2)cn1 | inactive | > 40000 nM | 58.8% | 150 nM | – | – |
| CN(C)CC(=O)Nc1ccc(-n2c(=O)ccc3oc4ccc(-c5cccnc5)cc4c32)cc1 | inactive | 7100 nM | 63.4% | 50 nM | 3430 nM | – |
| C=CC(=O)N1CCC[C@@H](n2nc(-c3ccc(Oc4ccccc4)cc3)c3c(N)ncnc32)C1 [IBRUTINIB] | – | – | – | – | 5800 nM | Activity (Raji [6]): inactive; Activity (Raji [7]): Active; Activity (Ramos [8]): 5.12%; Activity (Ramos [9]): 2.71%; Activity (Ramos [10]): 0.37%; viability at 5 µM (Ramos [11]): 91.8%; Activity (Ramos [12]): 30.5%; Activity (Ramos [13]): 65.18%; Activity (Ramos [14]): 4.26%; Activity (Ramos [15]): 4.33% |
| CN(C)CC(=O)Nc1ccc(-n2c(=O)ccc3oc4ccc(C5CCN(C(=O)OC(C)(C)C)CC5)cc4c32)cc1 | inactive | 7000 nM | 49.2% | – | – | – |
| C=CC(=O)Nc1ccc(-n2c(=O)ccc3oc4ccc(-c5ccc(F)nc5)cc4c32)cc1 | 31.7% | 7300 nM | 32.1% | – | 1650 nM | IC50 [16]: 1270 nM |
| C=CC(=O)Nc1cccc(-n2c(=O)ccc3oc4ccc(-c5ccc(F)nc5)cc4c32)c1 | 34% | 2200 nM | – | – | 1860 nM | IC50 [16]: 920 nM |
| CN(C)CC(=O)Nc1ccc(-n2c(=O)ccc3oc4ccc(-c5cccc6[nH]ccc56)cc4c32)cc1 | inactive | 18800 nM | 47.2% | – | – | – |
| COc1ccc(-c2cnc3oc4ccc(=O)n(-c5ccc(NC(=O)CN6CCCCC6)cc5)c4c3c2)cn1 | inactive | > 40000 nM | 55% | 125 nM | – | – |
| C=CC(=O)Nc1cccc(-n2c(=O)ccc3oc4ccc(-c5cccnc5)cc4c32)c1 | 58.1% | 2100 nM | 86.8% | 74 nM | 2650 nM | IC50 [16]: 170 nM; IC50 [17]: 855 nM; IC50 [18]: 2820 nM; IC50 [19]: 2180 nM; IC50 [20]: > 10000 nM; inhibition [21]: Active; inhibition [22]: Active; Activity (Ramos [8]): 37.62%; Activity (Ramos [9]): 52.16%; Activity (Ramos [10]): 0.67%; viability at 5 µM (Ramos [11]): 9.55%; Activity (Ramos [12]): 60.8%; Activity (Ramos [13]): 34.56%; Activity (Ramos [14]): 4.64%; Activity (Ramos [15]): 55.36% |
| C=CC(=O)Nc1cccc(-n2c(=O)ccc3oc4ccc(-c5ccc(OC)nc5)cc4c32)c1 | 11.3% | 2400 nM | 67.3% | 80 nM | 1300 nM | – |
| Cn1c(=O)n(-c2ccc(C(C)(C)C#N)cc2)c2c3cc(-c4cnc5ccccc5c4)ccc3ncc21 [DACTOLISIB] | – | 220 nM | – | – | 6.8 nM | Activity (Ramos [8]): 53.54%; Activity (Ramos [9]): 40.03%; Activity (Ramos [10]): 0.64%; viability at 5 µM (Ramos [11]): 5.78%; Activity (Ramos [12]): 59.66%; Activity (Ramos [13]): 35.34%; Activity (Ramos [14]): 5%; inhibition [23]: Active; inhibition [24]: Active; Activity (Ramos [15]): 58.92% |
| C=CC(=O)Nc1ccc(-n2c(=O)ccc3oc4ncc(-c5cccnc5)cc4c32)cc1 | 34.2% | 7400 nM | 38.7% | – | 1330 nM | IC50 [16]: 1000 nM |
